In data set [1] the test system is B16-F10. Kind of data set: Induction of apoptosis in mouse B16F10 cells assessed as early apoptotic cells at 10 uM after 48 hrs by Annexin V-FITC/propidium iodide staining based flow cytometry (reference value: 1.75%). It counts as functional. On the technique in general: A flow cytometer gives signals particle by particle.
In data set [2] the test system is B16-F10. Kind of data set: Induction of apoptosis in mouse B16F10 cells assessed as apoptotic cells after 48 hrs by Annexin V-FITC/propidium iodide staining based flow cytometry.
The subject of data set [3] is MCF7. Briefly: Induction of apoptosis in human MCF7 cells assessed as late apoptotic cells at 10 uM after 48 hrs by Annexin V-FITC/propidium iodide staining based flow cytometry (reference value: 8.84%). It counts as functional. In outline: (§1)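 HEK293T (DMEM with 10% FBS) or MCF7 (DMEM/Ham's F-12 1:1, 10% FBS) cells treated 48 h with 10 μM compound or DMSO. Staining with Alexa Fluor 488 annexin V plus 5 μg/ml PI in HEPES/NaCl/CaCl2 binding buffer; 10,000 cells per sample read by flow cytometry; n = 3, mean ± S.E.M.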

The subject of data set [4] is HEK-293T. Kind of data set: Induction of apoptosis in HEK293T cells assessed as necrotic cells at 10 uM after 48 hrs by Annexin V-FITC/propidium iodide staining based flow cytometry (reference value: 8.09%). It counts as cell-based. Particulars: human. In outline:
as §1

Data set [5] has as its system HEK-293T. Kind of data set: Induction of apoptosis in HEK293T cells assessed as late apoptotic cells at 10 uM after 48 hrs by Annexin V-FITC/propidium iodide staining based flow cytometry (reference value: 2.07%). In kind it is cell-based. As to conditions: human. In outline: as §1
Data set [6] concerns the target T1, Monoglyceride lipase (Homo sapiens) (UniProt Q99685).
T1 sequence (whole entry): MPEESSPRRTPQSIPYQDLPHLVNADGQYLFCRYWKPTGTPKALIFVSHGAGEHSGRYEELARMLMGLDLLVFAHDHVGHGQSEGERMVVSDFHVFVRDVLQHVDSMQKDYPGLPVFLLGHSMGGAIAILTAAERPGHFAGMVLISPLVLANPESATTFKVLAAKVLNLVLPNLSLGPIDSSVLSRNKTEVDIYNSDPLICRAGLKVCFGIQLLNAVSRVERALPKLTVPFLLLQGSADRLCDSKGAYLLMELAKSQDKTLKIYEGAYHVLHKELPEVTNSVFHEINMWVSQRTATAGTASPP
Briefly: Inhibition of MAGL in human MCF7 cells at 10 uM using 7-HRA as substrate preincubated for 6 hrs followed by substrate addition by fluorescence assay. It counts as cell-based. In outline:
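MCF7 cells cultured 6 h with 10 μM compound or DMSO, then lysed; MAGL activity measured on total cell lysate using the 7-HRA fluorogenic assay.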

Data set [7] can be described thus: Induction of apoptosis in HEK293T cells assessed as live cells at 10 uM after 48 hrs by Annexin V-FITC/propidium iodide staining based flow cytometry (reference value: 82.43%). As to conditions: human, read-out: Activity. In kind it is cell-based, HEK-293T. In outline:
as §1

The test system of data set [8] is B16-F10. Briefly: Induction of apoptosis in mouse B16F10 cells assessed as early apoptotic cells at 75 nM after 48 hrs by Annexin V-FITC/propidium iodide staining based flow cytometry (reference value: 1.43%). In kind it is functional.
Data set [9] relates to B16-F10. Briefly: Induction of apoptosis in mouse B16F10 cells assessed as necrotic cells at 75 nM after 48 hrs by Annexin V-FITC/propidium iodide staining based flow cytometry (reference value: 5.48%). In kind it is functional.
A further data set has as its target T2, Monoglyceride lipase (Homo sapiens, UniProt Q99685).
T2 sequence (Q99685 whole entry): T1 sequence (whole entry)
Briefly: Inhibition of recombinant human MAGL using 7-HRA as substrate preincubated for 60 mins followed by substrate addition by fluorescence assay. As to conditions: read-out: IC50.

The test system of data set [10] is B16-F10. Briefly: Induction of apoptosis in mouse B16F10 cells assessed as necrotic cells at 35 nM after 48 hrs by Annexin V-FITC/propidium iodide staining based flow cytometry (reference value: 5.48%). It counts as functional.
For data set [11], the system named is HEK-293T. Briefly: Induction of apoptosis in HEK293T cells assessed as early apoptotic cells at 10 uM after 48 hrs by Annexin V-FITC/propidium iodide staining based flow cytometry (reference value: 7.41%). It counts as cell-based. Particulars: human. In outline:
as §1

Data set [12] has as its system MCF7. Briefly: Induction of apoptosis in human MCF7 cells assessed as live cells at 10 uM after 48 hrs by Annexin V-FITC/propidium iodide staining based flow cytometry (reference value: 82.58%). It counts as functional. In outline: as §1
For data set [13], the system named is MCF7. Kind of data set: Induction of apoptosis in human MCF7 cells assessed as early apoptotic cells at 10 uM after 48 hrs by Annexin V-FITC/propidium iodide staining based flow cytometry (reference value: 3.16%). In kind it is functional. In outline: as §1

One compound from ChEMBL document CHEMBL4219238, “Design, synthesis, molecular modelling and in vitro cytotoxicity analysis of novel carbamate derivatives as inhibitors of Monoacylglycerol lipase” (Bioorg Med Chem, 2018) can be followed below.

Activity calls are given as the source filed them. The calls are words filed in the database; no cut-off is given here.

As usually defined, the IC50 is the concentration at which inhibition is half-maximal. As for `O=C(Nc1cccc(-c2ccc(C(F)(F)F)cc2)c1)OCc1ccco1`, the Activity was 3.87% with B16-F10 [1]; “Dose-dependent effect” in the data set with B16-F10 [2]; 25.63% with MCF7 [3]; 8.4% with HEK-293T [4]; 2.1% in the data set with HEK-293T [5]; 2.44% in the data set with B16-F10 [8]. Besides, the Activity in the data set on B16-F10 [9] was 4.33%; with B16-F10 [10] it was 2.62%; in the data set with HEK-293T [11] it was 8.13%; in the data set with MCF7 [12] it was 60.27%; with MCF7 [13], 8.77%. In addition, the inhibition result in [6] is “Active”. Further, the viability at 48 h, 10 µM in data set [7] worked out at 81.4%. At Monoglyceride lipase, the IC50 stood at 6.7 µM.
